Reference: ChEMBL document CHEMBL3046655, “Schiff bases as potential fungicides and nitrification inhibitors” (2009)
In brackets after ≈: the same amount, converted by molar mass. Activity calls are given as the source filed them. The calls are words filed in the database; no cut-off is given here.

What was measured:
Athelia rolfsii = assay: Fungicidal activity against Athelia rolfsii assessed as fungal growth inhibition at 28 degC by poisoned food technique; assay type: functional; conditions: Agroathelia rolfsii; for EC50: read-out: ED50 (the source's name)
How it was run: (§1)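 Poisoned-food assay on PDA. A 5 mm plug from the growing edge of a 2-week colony was placed centrally. Plates were held at 28 °C until control growth was nearly complete. Colony diameter was measured; n=4. Inhibition = (C−T)×100/C, Abbott-corrected; ED50 by probit.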

Macrophomina phaseolina = assay: Fungicidal activity against Rhizoctonia bataticola assessed as fungal growth inhibition at 28 degC by poisoned food technique; assay type: functional; conditions: for EC50: read-out: ED50 (the source's name); how it was run: as §1

SMILES | ED50 (Athelia rolfsii) | ED50 (Macrophomina phaseolina) | EC50 (Athelia rolfsii) [µg/mL] | EC50 (Macrophomina phaseolina) [µg/mL]
O=[N+]([O-])c1cccc(/C=N/CCC/N=C/c2cccc([N+](=O)[O-])c2)c1 | inactive | inactive | – | –
Fc1ccccc1/N=C/c1c(Cl)cccc1Cl | – | – | 45.6 (≈ 170 µM) | 45 (≈ 168 µM)
O=[N+]([O-])c1cccc(/C=N/c2ccco2)c1 | – | – | 201 (≈ 930 µM) | 17.1 (≈ 79.2 µM)
Clc1ccc(/C=N/c2cc(Cl)c(Cl)cc2Cl)c(Cl)c1 | – | – | 24.4 (≈ 68.9 µM) | 3.05 (≈ 8.63 µM)
Clc1cccc(Cl)c1/C=N/c1ccco1 | – | – | 78.3 (≈ 326 µM) | 45.7 (≈ 190 µM)
O=[N+]([O-])c1cccc(/C=N/c2ccccc2F)c1 | – | – | 160 (≈ 656 µM) | 113 (≈ 462 µM)
Clc1cccc(Cl)c1/C=N/CCCC/N=C/c1c(Cl)cccc1Cl | – | – | 22.1 (≈ 54.8 µM) | 12.4 (≈ 30.9 µM)
O=[N+]([O-])c1cccc(/C=N/C2CCCCC2/N=C/c2cccc([N+](=O)[O-])c2)c1 (stereo unspecified) | inactive | inactive | – | –
Clc1cccc(Cl)c1/C=N/C1CCCCC1/N=C/c1c(Cl)cccc1Cl (stereo unspecified) | – | – | 39.5 (≈ 92.3 µM) | 124 (≈ 290 µM)
Fc1ccc(/N=C/c2c(Cl)cccc2Cl)cc1 | – | – | 108 (≈ 403 µM) | 123 (≈ 459 µM)
O=[N+]([O-])c1cccc(/C=N/CCCC/N=C/c2cccc([N+](=O)[O-])c2)c1 | inactive | inactive | – | –
Fc1cccc(/N=C/c2c(Cl)cccc2Cl)c1 | – | – | 87 (≈ 324 µM) | 54 (≈ 201 µM)
Clc1ccc(/C=N/c2ccco2)c(Cl)c1 | – | – | 35.2 (≈ 147 µM) | 23.1 (≈ 96.4 µM)
O=[N+]([O-])c1cccc(/C=N/c2cccc(F)c2)c1 | – | – | 175 (≈ 718 µM) | 180 (≈ 737 µM)
O=[N+]([O-])c1cccc(/C=N/c2cc(Cl)c(Cl)cc2Cl)c1 | – | – | 21.7 (≈ 65.9 µM) | 6.17 (≈ 18.7 µM)
Fc1ccccc1/N=C/c1ccc(Cl)cc1Cl | – | – | 63.4 (≈ 237 µM) | 15.6 (≈ 58 µM)
CCCCC(O)(Cn1cncn1)c1ccc(Cl)cc1Cl (stereo unspecified) [HEXACONAZOLE] | – | – | 2.3 (≈ 7.32 µM) | 1.7 (≈ 5.41 µM)
Clc1ccc(/C=N/CCCC/N=C/c2ccc(Cl)cc2Cl)c(Cl)c1 | – | – | 179 (≈ 444 µM) | 100 (≈ 249 µM)
O=[N+]([O-])c1cccc(/C=N/c2ccc(F)cc2)c1 | – | – | 164 (≈ 672 µM) | 190 (≈ 779 µM)
Fc1cccc(/N=C/c2ccc(Cl)cc2Cl)c1 | – | – | 548 (≈ 2040 µM) | 600 (≈ 2240 µM)
Fc1ccc(/N=C/c2ccc(Cl)cc2Cl)cc1 | – | – | 37.4 (≈ 140 µM) | 21.8 (≈ 81.4 µM)
Clc1ccc(/C=N/C2CCCCC2/N=C/c2ccc(Cl)cc2Cl)c(Cl)c1 (stereo unspecified) | – | – | 34.2 (≈ 79.9 µM) | 18.3 (≈ 42.7 µM)
Clc1ccc(/C=N/CCC/N=C/c2ccc(Cl)cc2Cl)c(Cl)c1 | – | – | 27.1 (≈ 69.9 µM) | 17.8 (≈ 45.7 µM)
